Residues, ends and D or L forms follow the SMILES beside them. *: point of attachment. Cbz = O=C(OCc1ccccc1)*
How the values were obtained:
Format in all cases: functional
Mus musculus [1] = test: Compound was tested for its ability (% reversal in mice) to reverse electroconvulsive shock-induced amnesia in rodents at a dose of 0.1 (mg/kg) administered intramuscularly (im)
Method in brief: (§1)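 Passive avoidance (step-through, lighted vs darkened compartment). […], ECS (20 mA, 1 s) was given transcorneally via saline-soaked electrodes, and maximal hindlimb extension was required. Drug was given im at selected doses 2 h post-training. One hour later, entry latency to the dark side was recorded, with 60 s counted as retention. At least 75% of ECS controls had to be amnesic. Replicates were mostly not run.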

Rattus norvegicus [2] = test: Compound was tested for its ability (% reversal in rats) to reverse electroconvulsive shock-induced amnesia in rodents at a dose of 1 (mg/kg) administered intramuscularly (im); method in brief: as §1
Rattus norvegicus [3] = test: Ability (% reversal in rats) to reverse electroconvulsive shock-induced amnesia in rodents at a dose of 0.0010 (mg/kg) (following i.m. administration); method in brief: as §1
Mus musculus [4] = test: Compound was tested for its ability (% reversal in mice) to reverse electroconvulsive shock-induced amnesia in rodents at a dose of 10 (mg/kg) administered intramuscularly (im); method in brief: as §1
Rattus norvegicus [5] = test: Ability (% reversal in rats) to reverse electroconvulsive shock-induced amnesia in rodents at a dose of 0.010 (mg/kg) administered intramuscularly (im); method in brief: as §1
Rattus norvegicus [6] = test: Compound was tested for its ability (% reversal in rats) to reverse electroconvulsive shock-induced amnesia in rodents at a dose of 0.1 (mg/kg) administered intramuscularly (im); method in brief: as §1
Mus musculus [7] = test: Compound was tested for its ability (% reversal in mice) to reverse electroconvulsive shock-induced amnesia in rodents at a dose of 1 (mg/kg) administered intramuscularly (im); method in brief: as §1
Rattus norvegicus [8] = test: Compound was tested for its ability (% reversal in rats) to reverse electroconvulsive shock-induced amnesia in rodents at a dose of 10 (mg/kg) administered intramuscularly (im); method in brief: as §1
Mus musculus [9] = test: Compound was tested for its ability (% reversal in mice) to reverse electroconvulsive shock-induced amnesia in rodents at a dose of 100 (mg/kg) administered intramuscularly (im); method in brief: as §1
Rattus norvegicus [10] = test: Ability (% reversal in rats) to reverse electroconvulsive shock-induced amnesia in rodents at a dose of 0.10 (mg/kg) (following intramuscular dosing); method in brief: as §1
Rattus norvegicus [11] = test: Compound was tested for its ability (% reversal in rats) to reverse electroconvulsive shock-induced amnesia in rodents at a dose of 100 (mg/kg) administered intramuscularly (im); method in brief: as §1
Rattus norvegicus [12] = test: Compound was tested for its ability (% reversal in rats) to reverse electroconvulsive shock-induced amnesia in rodents at a dose of 10 (mg/kg) administered intramuscularly (im).; method in brief: as §1
Rattus norvegicus [13] = test: Compound was tested for its ability (% reversal in rats) to reverse electroconvulsive shock-induced amnesia in rodents at a dose of 0.00010 (mg/kg) administered intramuscularly (im); method in brief: as §1
Rattus norvegicus [14] = test: Compound was tested for its ability (% reversal in rats) to reverse electroconvulsive shock-induced amnesia in rodents at a dose of 0.010 (mg/kg) administered intramuscularly (im).; method in brief: as §1
Rattus norvegicus [15] = test: Compound was tested for its ability (% reversal in rats) to reverse electroconvulsive shock-induced amnesia in rodents at a dose of 50 (mg/kg) administered intramuscularly (im); method in brief: as §1
Rattus norvegicus [16] = test: Compound was tested for its ability (% reversal in rats) to reverse electroconvulsive shock-induced amnesia in rodents at a dose of 1 (mg/kg) administered intramuscularly (im).; method in brief: as §1
Mus musculus [17] = test: Ability to reverse electroconvulsive shock-induced amnesia in rodents following 1 ug/kg i.m. administration.; method in brief: as §1
Mus musculus [18] = test: Ability to reverse electroconvulsive shock-induced amnesia in rodents following 0.01 mg/kg i.m. administration.; details: route intramuscular; method in brief: as §1
Mus musculus [19] = test: Ability to reverse electroconvulsive shock-induced amnesia in rodents following 0.1 mg/kg i.m. administration.; details: route intramuscular; method in brief: as §1

Compound | Reversal (Mus musculus [1]) [%] | Reversal (Rattus norvegicus [2]) [%] | Reversal (Rattus norvegicus [3]) [%] | Reversal (Mus musculus [4]) [%] | Reversal (Rattus norvegicus [5]) [%] | Reversal (Rattus norvegicus [6]) [%] | Reversal (Mus musculus [7]) [%] | Reversal (Rattus norvegicus [8]) [%] | Reversal (Mus musculus [9]) [%] | Reversal (Rattus norvegicus [10]) [%] | Reversal (Rattus norvegicus [11]) [%] | Reversal (Rattus norvegicus [12]) [%] | Reversal (Rattus norvegicus [13]) [%] | Reversal (Rattus norvegicus [14]) [%] | Reversal (Rattus norvegicus [15]) [%] | Reversal (Rattus norvegicus [16]) [%] | Reversal (Mus musculus [17]) [%] | Reversal (Mus musculus [18]) [%] | Reversal (Mus musculus [19]) [%]
CC(C)CC(CSCC(=O)O)NC(=O)C1CC(=O)CN1C(=O)OCc1ccccc1 (centres undefined) | 17 | 100 | 17 | 0 | 50 | 83 | 17 | 80 |  |  |  |  |  |  |  |  |  |  | 
O=C1COCC2CCCN12 (centres undefined) |  |  | 0 | 77 | 33 |  | 58 |  | 63 | 33 |  |  |  |  |  |  |  |  | 
NC(=O)COCC(Cc1ccccc1)NC(=O)C1CCCN1C(=O)OCc1ccccc1 (centres undefined) |  | 25 | 11 | 59 | 11 |  | 20 |  | 71 | 0 | 25 | 42 |  |  |  |  |  |  | 
CC(C)CC(CSCC(N)=O)NC(=O)C1CCCN1C(=O)OCc1ccccc1 (centres undefined) |  |  | 66 |  |  |  |  |  |  | 50 |  |  | 0 | 33 |  |  |  |  | 
CC(C)CC(NCC1CCCN1C(=O)OCc1ccccc1)C(=O)NCC(N)=O (centres undefined) |  | 80 | 11 | 67 | 0 |  | 85 | 60 | 57 | 0 | 60 |  |  |  |  |  |  |  | 
Cc1ccc(S(=O)(=O)N2CCCC2CNC(CNCC(=O)O)CC(C)C)cc1 (centres undefined) |  |  | 0 |  | 0 |  |  | 80 |  | 40 |  |  |  |  | 0 | 20 |  |  | 
CC(C)CC(CSCC(=O)O)NC(=O)C1CCC(=O)N1C(=O)OCc1ccccc1 (centres undefined) |  | 0 | 33 |  | 33 |  |  |  |  | 0 | 0 | 0 |  |  |  |  |  |  | 
NC(=O)CNC(=O)[C@H](CCCCNC(=O)OCc1ccccc1)NC(=O)[C@@H]1CCCN1 (H-Pro-Lys(Cbz)-Gly-NH2) |  |  | 60 |  |  |  |  |  |  | 60 |  |  |  | 40 |  |  | 66 | 92 | 100
